Publication PMC9257424 (The Journal of Biological Chemistry, 2022)
Entries after “also recorded” stand apart in the source; their conditions may differ.

Legend:
[1] = biological target: T1, L. blandensis dGTPase R28A (Leeuwenhoekiella blandensis, UniProt A3XHN1, R28A); test: Enzyme-coupled dGTPase activity assay, R28A mutant; assay type: biochemical; details: dATP titration at 1 mM dGTP
T1 sequence (A3XHN1 3-442 R28A): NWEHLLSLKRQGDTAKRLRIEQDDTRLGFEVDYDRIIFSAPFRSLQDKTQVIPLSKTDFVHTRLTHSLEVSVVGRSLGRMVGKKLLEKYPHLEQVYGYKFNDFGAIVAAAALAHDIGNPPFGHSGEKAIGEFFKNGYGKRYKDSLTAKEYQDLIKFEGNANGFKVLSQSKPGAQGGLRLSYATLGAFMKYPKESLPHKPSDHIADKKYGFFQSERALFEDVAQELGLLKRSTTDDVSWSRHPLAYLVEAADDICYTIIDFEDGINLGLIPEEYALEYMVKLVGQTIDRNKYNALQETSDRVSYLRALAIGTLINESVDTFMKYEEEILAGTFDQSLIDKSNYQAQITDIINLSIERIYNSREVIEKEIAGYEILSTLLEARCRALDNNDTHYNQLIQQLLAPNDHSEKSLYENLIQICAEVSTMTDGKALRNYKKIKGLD
Procedure, shortened: (§1)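 Variants of residues 3–442 were made by site-directed mutagenesis, expressed in E. coli BL21(DE3), and purified by Ni–NTA and size exclusion. dATP was serially diluted into buffer containing 1 mM dGTP (100 mM Tris pH 8, 5 mM MgCl2, 125 μM MnCl2, 5 mM phosphate). Reactions started with 1:1 addition of a 2× mix (~120 nM monomer, PNP, XOD). A297 was read at 25 °C, converted to v0/[E]t, and kcat,app versus dATP was Hill-fitted for K1/2.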

[2] = biological target: T2, L. blandensis dGTPase (WT) (Leeuwenhoekiella blandensis, UniProt A3XHN1); test: Enzyme-coupled dGTPase activity assay, WT enzyme; assay type: biochemical
T2 sequence (A3XHN1 3-442): T1 sequence (A3XHN1 3-442 R28A)

[3] = test system: L. blandensis dGTPase R37A; test: Enzyme-coupled dGTPase activity assay, R37A mutant; assay type: biochemical, Leeuwenhoekiella blandensis; details: dATP titration at 1 mM dGTP
Procedure, shortened: as §1

[4] = biological target: T3, L. blandensis dGTPase F40N (Leeuwenhoekiella blandensis, UniProt A3XHN1, F40N); test: Enzyme-coupled dGTPase activity assay, F40N mutant; assay type: biochemical; details: dATP titration at 1 mM dGTP
T3 sequence (A3XHN1 3-442 F40N): T1 sequence (A3XHN1 3-442 R28A)
Procedure, shortened: as §1

[5] = biological target: T2, L. blandensis dGTPase (WT); test: HPLC dGTPase activity assay, WT enzyme; assay type: biochemical; details: mixture of eight standard dNTPs and NTPs, 1 mM each, 1 h
[6] = biological target: T4, L. blandensis dGTPase V74Q (Leeuwenhoekiella blandensis, UniProt A3XHN1, V74Q); test: Enzyme-coupled dGTPase activity assay, V74Q mutant; assay type: biochemical
T4 sequence (A3XHN1 3-442 V74Q): T1 sequence (A3XHN1 3-442 R28A)
Procedure, shortened: as §1

[7] = biological target: Leeuwenhoekiella blandensis MED217 dGTPase (SAMHD1 homolog), wild type, residues 3 to 442 (Leeuwenhoekiella blandensis MED217); test: cryo-EM structure
[8] = biological target: Leeuwenhoekiella blandensis MED217 dGTPase (SAMHD1 homolog), wild type, residues 3 to 442 (Leeuwenhoekiella blandensis MED217); test: crystal structure

stoichiometry N [7] | stoichiometry N [8] | Molecule | activation by dATP [1] | EC50 [2] [µM] | increase of dGTPase kcat by dATP ([2]; WT, 500 µM dATP versus dGTP-only) [%] | fold activation of turnover rate by dATP ([2]; WT, calculated with n^H = 2, dGTP concentration at saturation) [fold] | fold activation of turnover rate by dATP ([2]; WT, calculated with n^H = 2, dGTP less than ~160 µM) | n^H (Hill coefficient) of activation by dATP ([2]; WT, dATP titration at 1 mM dGTP) | activation by dATP [3] | activation by dATP [4] | hydrolysis as substrate [5] | EC50 [6] [µM]
– | – | Nc1ncnc2c1ncn2[C@H]1C[C@H](O)[C@@H](COP(=O)(O)OP(=O)(O)OP(=O)(O)O)O1 [dATP] | eliminate activation by dATP; also recorded: not activated by dATP | 36 ± 3 | ~50 | ~1.6 | more than threefold | 1.3 ± 0.1 | eliminate activation by dATP; also recorded: not activated by dATP | eliminated allosteric activation by dATP | not used as a substrate | 180 ± 16
6 | 6 | Leeuwenhoekiella blandensis MED217 dGTPase (SAMHD1 homolog), wild type, residues 3 to 442 (enzyme) | – | – | – | – | – | – | – | – | – | –
